Results as given in ChEMBL document CHEMBL2440116, “Structure-activity relationships of 2-aminothiazoles effective against Mycobacterium tuberculosis” (Bioorg Med Chem, 2013).
Values after ≈ are worked out from the molar mass of the structure shown.

Experiments:
[1] = system: Mycobacterium tuberculosis; test: Antitubercular activity against Mycobacterium tuberculosis H37Rv in GAST media with glycerol and alanine after 7 to 14 days by broth microdilution method; format: functional
[2] = system: Mycobacterium tuberculosis; test: Antitubercular activity against Mycobacterium tuberculosis H37Rv in Middlebrook 7H9 broth with glucose after 7 to 14 days by broth microdilution method; format: functional
How it was run: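 Broth microdilution of H37Rv in 7H9 with 0.8 g/L NaCl, 5 g/L BSA fraction V, 4 g/L glucose and 0.05% Tyloxapol. Run in quadruplicate from DMSO stocks with DMSO controls; isoniazid positive control.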

[3] = system: Mycobacterium tuberculosis; test: Antitubercular activity against Mycobacterium tuberculosis H37Rv in Middlebrook 7H9 broth with butyrate after 7 to 14 days by broth microdilution method; format: functional
[4] = Therapeutic index, ratio of EC50 for african green monkey Vero cells to MIC for Mycobacterium tuberculosis H37Rv; format: cell-based; details: read-out: TI
Vero = test: Cytotoxicity against african green monkey Vero cells after 72 hrs by MTT assay; format: cell-based; details: Chlorocebus sabaeus
How it was run: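 Vero (CCL-81) cells in MEM with 10% FBS, penicillin-streptomycin and Glutamax, seeded at 3.0×10⁴ per well and left to adhere overnight. Compounds added from DMSO at final 100–0.16 μM, triplicate, for 72 h at 37 °C, 4.5% CO2. Then MTT 1.0 mg/mL in phenol-red-free RPMI for 3 h, formazan dissolved in isopropanol, A570 minus A690. Viability taken relative to DMSO control; EC50 from dose-response curves.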

| Structure (SMILES) | MIC99 [1] | MIC99 [2] | MIC99 [3] | selectivity ratio [4] | EC50 (Vero) |
| --- | --- | --- | --- | --- | --- |
| O=C(Nc1ccccc1)c1nc(-c2ccccn2)cs1 | > 25 µM | > 25 µM | – | – | – |
| Cc1ccc(Nc2nc(-c3ccccn3)cs2)cc1 | 6.3 µM (≈ 1.68 µg/mL) | 12.5 µM (≈ 3.34 µg/mL) | 12.5 µM (≈ 3.34 µg/mL) | – | – |
| Cc1cccc(Nc2nc(-c3ccccn3)cs2)c1C | 3.1 µM (≈ 0.872 µg/mL) | 12.5 µM (≈ 3.52 µg/mL) | 12.5 µM (≈ 3.52 µg/mL) | – | – |
| CCCCCCCCCC(=O)Nc1nc(-c2ccccn2)cs1 | 1.6 µM (≈ 0.53 µg/mL) | 6.3 µM (≈ 2.09 µg/mL) | 3.1 µM (≈ 1.03 µg/mL) | – | – |
| COc1ccc(OC)c(Nc2nc(-c3ccccn3)cs2)c1 | > 12.5 µM | > 50 µM | > 50 µM | – | – |
| Cc1ccccc1C(=O)Nc1nc(-c2ccccn2)cs1 | – | 0.39 µM (≈ 0.115 µg/mL) | 0.19 µM (≈ 0.0561 µg/mL) | 16 | 6.3 µM |
| O=C(Nc1cc(-c2ccccn2)cs1)c1ccccc1 | 12.5 µM (≈ 3.5 µg/mL) | > 25 µM | – | – | – |
| O=C(Nc1nc(-c2ccccn2)cs1)C1CC1 | 6.3 µM (≈ 1.55 µg/mL) | 12 µM (≈ 2.94 µg/mL) | 12.5 µM (≈ 3.07 µg/mL) | – | – |
| O=C(Nc1nc(-c2ccccn2)cs1)c1cccc([N+](=O)[O-])c1 | 0.78 µM (≈ 0.255 µg/mL) | 1.6 µM (≈ 0.522 µg/mL) | – | – | – |
| Oc1ccccc1Nc1nc(-c2ccccn2)cs1 | > 12.5 µM | 50 µM (≈ 13.5 µg/mL) | 25 µM (≈ 6.73 µg/mL) | – | – |
| Fc1cccc(Nc2nc(-c3ccccn3)cs2)c1 | > 12.5 µM | 25 µM (≈ 6.78 µg/mL) | 25 µM (≈ 6.78 µg/mL) | – | – |
| O=C(Nc1nc(-c2ccccn2)cs1)c1ccccc1O | 0.19 µM (≈ 0.0565 µg/mL) | 1.6 µM (≈ 0.476 µg/mL) | 1.6 µM (≈ 0.476 µg/mL) | – | – |
| O=C(Nc1nc(-c2ccccn2)cs1)c1cccnc1 | > 12.5 µM | 6.3 µM (≈ 1.78 µg/mL) | 3.1 µM (≈ 0.875 µg/mL) | – | – |
| O=C(Nc1nc(-c2cnccn2)cs1)c1ccccc1 | > 25 µM | > 25 µM | – | – | – |
| Cc1ccc(C(=O)Nc2nc(-c3ccccn3)cs2)cc1 | 0.098 µM (≈ 0.0289 µg/mL) | 0.39 µM (≈ 0.115 µg/mL) | 0.19 µM (≈ 0.0561 µg/mL) | 27 | 10.5 µM |
| c1ccc(Nc2nc(-c3ccccn3)cs2)cc1 | 12.5 µM (≈ 3.17 µg/mL) | 25 µM (≈ 6.33 µg/mL) | 12.5 µM (≈ 3.17 µg/mL) | – | – |
| O=C(Nc1nc(-c2ccccn2)cs1)c1cscn1 | > 50 µM | > 50 µM | > 50 µM | – | – |
| O=C(Nc1nc(-c2ccccn2)cs1)c1cc(F)ccc1F | 0.098 µM (≈ 0.0311 µg/mL) | 0.39 µM (≈ 0.124 µg/mL) | 0.19 µM (≈ 0.0603 µg/mL) | 8 | 3.3 µM |

| Structure (SMILES) | MIC99 [1] | MIC99 [2] | MIC99 [3] | selectivity ratio [4] | EC50 (Vero) |
| --- | --- | --- | --- | --- | --- |
| CCCC(=O)Nc1nc(-c2ccccn2)cs1 | 12.5 µM (≈ 3.09 µg/mL) | 12 µM (≈ 2.97 µg/mL) | 25 µM (≈ 6.18 µg/mL) | – | – |
| O=C(Nc1nc(-c2ccccn2)c[nH]1)c1ccccc1 | 3.13 µM (≈ 0.827 µg/mL) | 25 µM (≈ 6.61 µg/mL) | – | – | – |
| O=C(Nc1nc(-c2ccccn2)cs1)c1ccccc1Cl | – | 0.39 µM (≈ 0.123 µg/mL) | 0.19 µM (≈ 0.06 µg/mL) | 1 | 2 µM |
| Clc1ccc(Nc2nc(-c3ccccn3)cs2)nc1 | 0.39 µM (≈ 0.113 µg/mL) | 1.6 µM (≈ 0.462 µg/mL) | 1.6 µM (≈ 0.462 µg/mL) | – | – |
| Cc1cccc(Nc2nc(-c3ccccn3)cs2)c1 | 6.3 µM (≈ 1.68 µg/mL) | 25 µM (≈ 6.68 µg/mL) | 12.5 µM (≈ 3.34 µg/mL) | – | – |
| O=C(Nc1nc(-c2ccccn2)cs1)c1ccccc1 | 0.19 µM (≈ 0.0535 µg/mL) | 0.39 µM (≈ 0.11 µg/mL) | 0.19 µM (≈ 0.0535 µg/mL) | 18 | 7.1 µM |
| COc1ccc(Nc2nc(-c3ccccn3)cs2)c(OC)c1 | > 12.5 µM | 6.3 µM (≈ 1.97 µg/mL) | 6.3 µM (≈ 1.97 µg/mL) | – | – |
| O=C(Nc1nc(-c2ccccc2)cs1)c1ccccc1 | ≥ 25 µM | > 25 µM | – | – | – |
| O=C(Nc1nc(-c2ccccn2)cs1)c1ccccc1F | 1.6 µM (≈ 0.479 µg/mL) | 1.6 µM (≈ 0.479 µg/mL) | 0.39 µM (≈ 0.117 µg/mL) | – | – |
| O=C(Nc1nc(-c2ccccn2)cs1)C1CCCCC1 | 1.6 µM (≈ 0.46 µg/mL) | 6.3 µM (≈ 1.81 µg/mL) | 3.1 µM (≈ 0.891 µg/mL) | – | – |
| O=C(Nc1nc(-c2ccccn2)cs1)C1CCC1 | 6.3 µM (≈ 1.63 µg/mL) | 12.5 µM (≈ 3.24 µg/mL) | 6.3 µM (≈ 1.63 µg/mL) | – | – |
| COc1ccccc1C(=O)Nc1nc(-c2ccccn2)cs1 | 1.6 µM (≈ 0.498 µg/mL) | 6.3 µM (≈ 1.96 µg/mL) | 3.1 µM (≈ 0.965 µg/mL) | 7 | 43.5 µM |
| O=C(Nc1nc(-c2ccccn2)cs1)c1cccc(F)c1 | 0.049 µM (≈ 0.0147 µg/mL) | 0.19 µM (≈ 0.0569 µg/mL) | 0.098 µM (≈ 0.0293 µg/mL) | 3 | 1.2 µM |
| Fc1ccc(Nc2nc(-c3ccccn3)cs2)cc1 | 12.5 µM (≈ 3.39 µg/mL) | 25 µM (≈ 6.78 µg/mL) | 25 µM (≈ 6.78 µg/mL) | – | – |
| CC1CC1C(=O)Nc1nc(-c2ccccn2)cs1 (stereo unspecified) | – | 6.3 µM (≈ 1.63 µg/mL) | > 50 µM | – | – |
| CC(=O)c1ccccc1C(=O)Nc1nc(-c2ccccn2)cs1 | 3.13 µM (≈ 1.01 µg/mL) | 12.5 µM (≈ 4.04 µg/mL) | 12.5 µM (≈ 4.04 µg/mL) | 7 | 86.7 µM |
| O=C(Nc1nc(-c2ccccn2)cs1)c1ccc(F)cc1 | 0.098 µM (≈ 0.0293 µg/mL) | 0.39 µM (≈ 0.117 µg/mL) | 0.19 µM (≈ 0.0569 µg/mL) | – | 2.5 µM |
| Fc1ccccc1Nc1nc(-c2ccccn2)cs1 | > 12.5 µM | 50 µM (≈ 13.6 µg/mL) | 25 µM (≈ 6.78 µg/mL) | – | – |
